Data on 5 compounds can be found in publication PMC7442178 (Biochemical engineering journal, 2019).

Residues, ends and D or L forms follow the SMILES beside them. *: point of attachment. AMC = Cc1cc(=O)oc2cc(N*)ccc12; Cbz = O=C(OCc1ccccc1)*

Data set [1] has as its system DUBs in HeLa lysates. The data set is described as follows: DUB-mediated hydrolysis of peptide reporters in HeLa lysates. The following applies: for V/K value (Vmax/Km): HeLa lysates 4 mg/mL, DMSO curves, Michaelis-Menten parameters. Type of data set: biochemical. A digest of the protocol:
(§1)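 Lysates (4 mg/mL protein, by NanoDrop) came from M-PER extraction of PBS-washed HeLa or OPM2 cells, clarified at 14,000 × g. Lysates were pre-treated 1 h with 20 or 50 μM PR-619 or DMSO, in 50 mM HEPES pH 7.4, 150 mM NaCl, 2 mM DTT, 0.02% Tween-20. Released AFC or AMC was read every 30 min for 6 h at 30°C. Rates were calibrated, and Km and vmax came from Michaelis-Menten fits.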

Data set [2] has as its system DUBs in OPM2 lysates. The data set is described as follows: DUB-mediated hydrolysis of peptide reporters in OPM2 lysates. Type of data set: biochemical. Put shortly:
as §1

Data set [3] has as its system DUBs in intact OPM2 cells. The data set is described as follows: Direct visualization of DUB activity in intact OPM2 cells. Type of data set: cell-based. The following applies: 50 μM peptide, 120 minutes, 37°C, DAPI filter.
Data set [4] relates to DUBs in intact HeLa cells. The data set is described as follows: Enzyme-substrate kinetics in intact HeLa cells. Type of data set: cell-based.
The test system of data set [5] is intact cells. The following applies: cited from earlier work.
The conditions of data set [6]: cited from earlier work.

Take `N#CSc1cc(SC#N)c(N)nc1N` [PR-619]: the “Inhibition of DUB activity (residual activity)” value in data set [1] (lysates treated with 50 μM PR-619, pre-treatment 1 h, HeLa lysates) is reported as “incomplete inhibition”; in data set [2] (lysates treated with 50 μM PR-619, pre-treatment 1 h, OPM2 lysates), “incomplete inhibition”.

Consider `Cc1cc(=O)oc2cc(NC(=O)CNC(=O)CNC(=O)[C@H](CCCNC(=N)N)NC(=O)[C@H](CC(C)C)NC(=O)OCc3ccccc3)ccc12` [Peptide 3, Z-Leu-Arg-Gly-Gly-AMC] (Cbz-LRGG-{AMC}), for which the “Intracellular fluorescence signal from DUB-mediated hydrolysis” value in data set [3] was “did not produce a detectable signal”. For the same compound, the “V/K value (Vmax/Km)” value in data set [1] worked out at 0.00021 min⁻¹. Further, the “Reaction rates in intact cells” value in data set [4] (intact HeLa cells incubated with varying peptide concentrations for 6 h) was “not significantly different from zero”.

Consider “Ac-RWVRVpGO(FAM)WIRQ-LRGG-AFC [Peptide 1]”, for which, in data set [3], the “Intracellular fluorescence signal from DUB-mediated hydrolysis” value is “showed an increase in intracellular fluorescence”. Besides, the “V/K value (Vmax/Km)” value in data set [1] amounted to 0.00212 min⁻¹. Also, the “Si,max, intracellular saturation concentration (model)” value in data set [4] (calculated from a, b, c, d, nintact with Eq. 7, HeLa cells) is 1.28 µM. For the same compound, in data set [4] (calculated from a, b, c, d, nintact with Eq. 8, HeLa cells), the “S0,50, external solution concentration at half-saturation level (model)” value was 55.1 µM. For the same compound, the “nintact (Hill coefficient)” value in data set [4] (intact HeLa cells, Hill model fit) worked out at 6.8. For the same compound, in data set [4] (intact HeLa cells, from Hill parameters, unit not given), the “(V/K) intact” value is recorded as 1.38*10^−5. In addition, the “Uninhibited reaction rates in OPM2 lysates, comparison” value in data set [2] (OPM2 lysates 4 mg/mL, no inhibitor, p<10^−4) was “significantly higher than Peptide 3”.

Consider “Ac-RWVRVpGO(FAM)WIRQ-LVLRLRGG-AFC [Peptide 2]”, for which the “Effect of DUB inhibition (PR-619) on rate data of the reporter” value in data set [1] (HeLa lysates pre-treated 1 h with 0, 20, 50 μM PR-619) is reported as “did not result in a significant effect”.

On to RWVRVpGRWIRQ [RWRWR], for which, in data set [5], the “Incubation time sufficient to deliver the CPP into intact cells” value is 10 min and the “Time to penetrate intact cells” value is at most 10 min. In data set [6], the “half-life in HeLa lysates” value is 7 h.
